Screening results (PubChem)
STAT1 activator: increases IFN-gamma driven STAT1 reporter signal; 2.6% of 200,000 active; NIH 3T3 STAT1-luciferase reporter, luminescence; 100% = IFN-gamma alone, no compound; activation (% of control), % at 5.5 µM;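 active = activation above the screen-wide mean activation plus 3 SD, cut at about 130% in these data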
NF-kB neuron act: compounds increasing NF-kB expression in human neuronal cells; fold change at 12.5 µM; NF-kB reporter expression; stronger effect = higher value; AID 1239; 1.6% of 190,000 active; in the data active = fold change above about 3.3
STAT3 blocker: inhibitors of IL-6 induced STAT3 signaling; U3A cells, IL-6 STAT3-luciferase reporter, luminescence; host cell line lacks STAT1; inhibition, % at 5.5 µM; 0.89% of 190,000 active; AID 862;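 active = inhibition above the mean inhibition across all screened compounds plus 3 SD, cut at about 44% in these data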
APP 5'UTR act: APP 5'UTR luciferase reporter activation | SH-SY5Y APP 5'UTR luciferase reporter, luminescence; zero percent = DMSO vehicle wells | activation, % at 2 µM | 1% of 190,000 active;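 active = activation above a set limit, based on mean plus 3 SD of controls, cut at about 140% in these data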
STAT3 act: STAT3 signaling activation. activation (% of control), % at 5.6 µM. 0.91% of 190,000 active. U3A cells, IL-6 STAT3-luciferase reporter, luminescence; 100% = signal with IL-6 EC80 alone;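 active = activation above the screen-wide mean of compound activation plus 3 SD, cut at about 130% in these data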
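Material: human STAT1-deficient U3A cells with stable STAT3-luciferase reporter / Probe or stimulus: IL-6 stimulus at 33 ng/mL final / Schedule: 1 h compound pre-exposure, 6 h IL-6 stimulation, 37 °C / Technique: luminescence / Read-out basis: percent of IL-6-only median luminescence / Control set: IL-6-only high control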
STAT1 blocker: STAT1 signaling inhibition. inhibition, % at 5.5 µM. AID 920. 0.35% of 200,000 active. NIH 3T3 STAT1-luciferase reporter, IFN-gamma, luminescence;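 active = inhibition above a set limit, the mean inhibition across all tested compounds plus 3 SD, cut at about 34% in these data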
Of the large screens only hits and unclear results are named; the others gave an inactive call. Only some compounds are listed: those with a hit (about 4.9% of all), similar ones and a draw of the others.

COc1ccc(-c2ccc(=O)n(Cc3ccc([N+](=O)[O-])cc3)n2)cc1	STAT3 act 134
CCCC1=Nc2cc(C(=O)NCCCOC(C)C)ccc2Sc2ccccc21	none
O/C(=C\c1nc2ccccc2nc1/C=C(\O)c1ccccc1)c1ccccc1	STAT1 activator 134, STAT3 act 145
Cc1ccc(OC(=O)CCC(=O)N2CCc3ccccc32)cc1	none
CC(/C=N/N1CCN(c2ccccc2)CC1)=C\c1ccco1	STAT1 activator 138, NF-kB neuron act 3.6
Cc1ccc(S(=O)(=O)CC(=O)Nc2ccc(Cl)cn2)cc1	none
O=C(CCCc1ccccc1)c1ccc2c(c1)OCCO2	STAT3 blocker 108, STAT1 blocker 92 (no result: APP 5'UTR act)
NCCCCCc1nnc(SCC(N)=O)o1	none
CN(CCC1CCCCO1)C(=O)CCc1nnc(C2CCCCC2)o1 (stereo not drawn)	none
CCN1CCN(CCOc2ccc(Cl)cc2)CC1	none
Cc1oc(C2CC2)cc1C(=O)O	none
CCO[C@H]1OC(C(=O)N2CCOCC2)=C[C@@H](c2coc3ccccc3c2=O)[C@@H]1CCCO	none (no result: STAT3 blocker, STAT3 act)
O=C(O)c1ccc(Nc2nc(-c3ccccc3)cs2)cc1	STAT1 activator 145, NF-kB neuron act 4.7
COc1ccc(-c2nc(CC(=O)O)cs2)cc1	none
COc1ccc(Cl)cc1NC(=O)c1cnc2sccn2c1=O	none
CC(C)c1ccc2[nH]c3nc(SCC(=O)N4CCOCC4)nnc3c2c1	STAT1 activator 131
O=C(/C=C/Nc1ccc(F)cc1)c1ccco1	NF-kB neuron act 5.14, APP 5'UTR act 146.5
CSc1ccc(CN(C)CC(=O)Nc2cccc(Br)c2)cc1	none
NC(=O)C1=C[C@@H](c2ccccc2)C[C@@H](OCc2ccc(CO)cc2)O1	none (no result: STAT3 blocker, STAT3 act)
COc1ccc(Nc2nc(N)nc(CSC(=S)N3CCOCC3)n2)cc1	STAT1 activator 142
O=C(/C=C/c1cccs1)c1cc(Cl)ccc1O	none
O=C1NC(c2ccc(Br)cc2)=N/C1=C/c1ccco1	APP 5'UTR act 140
COc1ccc(/C(N)=N/OC(=O)c2cccc([N+](=O)[O-])c2C)cc1OC	none
Cc1ccc(C2=NNC(=O)C(P(=O)(c3ccccc3)c3ccccc3)C2)cc1 (stereo not drawn)	none
COc1cc(C(=O)Nc2ccc(N(C)C)cc2)cc(OC)c1OC	STAT1 activator 133
COc1ccccc1C(=O)NCC(=O)OCC(=O)c1ccc2c(c1)-c1ccccc1C2	none
c1csc(CSc2nnc3sc4ccccc4n23)c1	STAT1 activator 132
O=C(/C=C/c1ccc2c(c1)OCO2)Nc1ccc(Cl)cn1	STAT1 activator 132, APP 5'UTR act 162
O=C(Nc1cccc(Cl)c1)Nc1nc(-c2ccccc2)cs1	none
O=C(Nc1ccc(Br)cn1)c1ccc2nccnc2c1	STAT1 activator 149.1 (no result: NF-kB neuron act)
COCCn1nnnc1C(CC(C)C)N1CCN(c2cccc(OC)c2)CC1 (stereo not drawn)	NF-kB neuron act 5.8
Cc1cc(C(=O)N/N=C2\CC(=O)CC(C)(C)C2)c(C)n1-c1ccccc1	none
Cc1ccc(S(=O)(=O)Nc2ccc(NC(=O)c3cccnc3)cc2)cc1	none
CC1=CC(C)C2(COC(=O)Nc3ccccc3)COC(C)C1C2C (stereo not drawn)	none
Cc1ccccc1-c1nc(Cc2ccccc2)no1	STAT1 activator 140
O=C(NCc1ccccn1)C(=O)Nc1ccccc1	none
O=C(Nc1ncc(Cc2ccccc2)s1)C1CCCO1 (stereo not drawn)	NF-kB neuron act 4.1
C/C(=N/OC(=O)C1CC1)c1cc(-c2ccc(Cl)cc2)no1	STAT1 activator 136.2
Cc1ccc2[nH]c3c(N4CCCCCC4)ncnc3c2c1	STAT3 blocker 68, STAT1 blocker 36
CCOC(=O)C1(CCOc2ccccc2)CCN(Cc2ccc3nonc3c2)CC1	none
CC(C)(O)C#Cc1ccc(CN2CCN(Cc3ccsc3)C(CCO)C2)cc1 (stereo not drawn)	NF-kB neuron act 3.8
O=C(Nc1cc2c(cc1Cl)OCCCO2)c1ccccc1	STAT1 activator 133
Cc1cc(C)nc(Nc2nc3ccccc3s2)n1	STAT1 activator 129, APP 5'UTR act 147, STAT3 act 156
O=C(/C=C/c1cccc([N+](=O)[O-])c1)N1CCN(c2ccc(F)cc2)CC1	none
CCN(C)c1ccc(/C=N\n2nnnc2N)cc1	STAT1 activator 140.7
COc1ccc2oc(=Nc3cccc(F)c3)c(C(N)=O)cc2c1	none
O=C(Nc1ccc(Cl)cc1)c1ccc2c(c1)OCO2	STAT1 activator 139, NF-kB neuron act 6.8, APP 5'UTR act 193
CN(C)/C=C1/N=C(c2ccccc2)OC1=O	none
Cc1ccc(-c2nc3ccccc3c(C(=O)NCc3cccs3)c2C)cc1	STAT3 act 143
O=C(NCc1ccc(F)cc1)c1cnn2ccccc12	STAT1 activator 131.5
CCC(=O)Nc1ccccc1Sc1ncnc2scc(-c3ccccc3)c12	none
Cc1ccc(OCCOCCN2CCN(C)CC2)c([N+](=O)[O-])c1	none
Cc1ccc2nc(NC(=O)CCCC(=O)O)sc2c1	STAT3 blocker 79.5, STAT1 blocker 51.5
O=C(Nc1ccc(-c2nc3ccccc3[nH]2)cc1)c1ccco1	STAT1 activator 141, APP 5'UTR act 169
COC(=O)CSc1nc(C)cc(N2CCOCC2)n1	none (no result: NF-kB neuron act)
Cn1c(SCc2nc3ccccc3s2)nnc1-c1cccs1	none
O=C1OCC2=C1C(c1ccccc1)CC(=O)N2c1ccc(F)cc1 (stereo not drawn)	none
Cc1[nH]n2c(=O)c3c(nc2c1-c1ccc(Cl)cc1)CCC3	none
Cc1[nH]c2ccccc2c1C(=O)CSC(=S)N(C)C1CCCCC1	none
O=[N+]([O-])c1ccc(COn2nnc3ccccc32)cc1	none
COc1ccc(C(=O)/C=C/Nc2ccc(C)cn2)cc1OC	STAT1 activator 143, NF-kB neuron act 5.2, APP 5'UTR act 145
O=C(Nc1ccc2c(c1)OCO2)Nc1cnccn1	none
COc1ccc(-c2nnc(SCC(=O)c3cccs3)o2)cc1	STAT1 activator 134, NF-kB neuron act 3.7
Cn1cccc1C(=O)Nc1nc(-c2ccccn2)cs1	STAT1 activator 135.3, NF-kB neuron act 5.11
COc1cnc(SCc2ccc(Cl)cc2)nc1Cl	none (no result: APP 5'UTR act)
COc1ccc(/C=C(\C#N)C(=O)NCC2CCCO2)cc1OC (stereo not drawn)	none
O=C(Nc1ccc2c(c1)OCO2)c1ccc(Cl)s1	STAT1 activator 130, NF-kB neuron act 9.8, APP 5'UTR act 184
COc1cccc(NC(=O)c2ccc(CN3CCOCC3)cc2)c1	STAT1 activator 131
C/C(=N\NC(=O)C(N)=O)c1cccc(C(F)(F)F)c1	none
COc1ccccc1C(=O)Nc1nnc(C)s1	none
COCCn1c(C)cc(C(=O)COC(=O)c2ccc(NC(=O)CC#N)cc2)c1C	STAT1 activator 134, APP 5'UTR act 149
COc1ccc(C(=O)NN(C)c2nc(-c3ccccc3)nnc2C(F)(F)F)cc1	none
Clc1ccc(Nc2nc3cccnc3s2)cc1	STAT1 activator 148, APP 5'UTR act 152
CCCn1c(N)c(C(=O)COc2ccc(Br)cc2F)c(=O)n(C)c1=O	none
